One block for each molecule: values may come before it. The source made the active and inactive calls. The rule behind the calls is not given here.
What was measured:
[1] = biological target: T1, Nuclear receptor subfamily 1 group I member 2 (Homo sapiens, UniProt O75469); test: Activation of human PXR ligand binding domain incubated for 1 hr by TR-FRET assay; assay type: ADME
T1 sequence (O75469 whole entry): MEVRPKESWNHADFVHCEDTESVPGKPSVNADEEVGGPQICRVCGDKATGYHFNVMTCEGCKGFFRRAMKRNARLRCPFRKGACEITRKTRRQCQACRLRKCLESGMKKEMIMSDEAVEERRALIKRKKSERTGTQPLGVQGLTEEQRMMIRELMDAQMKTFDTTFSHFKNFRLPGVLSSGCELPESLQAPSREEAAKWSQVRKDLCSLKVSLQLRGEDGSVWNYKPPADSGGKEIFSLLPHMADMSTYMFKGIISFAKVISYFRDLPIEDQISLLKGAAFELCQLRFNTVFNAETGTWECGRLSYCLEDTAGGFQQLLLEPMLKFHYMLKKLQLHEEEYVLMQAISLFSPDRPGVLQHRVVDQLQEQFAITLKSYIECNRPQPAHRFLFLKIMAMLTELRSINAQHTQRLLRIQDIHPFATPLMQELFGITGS

CYP3A4 = CYP3A4 (Homo sapiens, UniProt P08684); test: Inhibition of CYP3A4 in human liver microsomes assessed as reduction in 1'-hydroxymidazolam formation using midazolam as substrate at 10 uM preincubated with enzyme and NADPH followed by substrate addition and measured after 10 mins by HPLC/MS-MS analysis relative to control; assay type: ADME; conditions: probe midazolam (1'-hydroxymidazolam formation)
Sequence of CYP3A4 (P08684 whole entry): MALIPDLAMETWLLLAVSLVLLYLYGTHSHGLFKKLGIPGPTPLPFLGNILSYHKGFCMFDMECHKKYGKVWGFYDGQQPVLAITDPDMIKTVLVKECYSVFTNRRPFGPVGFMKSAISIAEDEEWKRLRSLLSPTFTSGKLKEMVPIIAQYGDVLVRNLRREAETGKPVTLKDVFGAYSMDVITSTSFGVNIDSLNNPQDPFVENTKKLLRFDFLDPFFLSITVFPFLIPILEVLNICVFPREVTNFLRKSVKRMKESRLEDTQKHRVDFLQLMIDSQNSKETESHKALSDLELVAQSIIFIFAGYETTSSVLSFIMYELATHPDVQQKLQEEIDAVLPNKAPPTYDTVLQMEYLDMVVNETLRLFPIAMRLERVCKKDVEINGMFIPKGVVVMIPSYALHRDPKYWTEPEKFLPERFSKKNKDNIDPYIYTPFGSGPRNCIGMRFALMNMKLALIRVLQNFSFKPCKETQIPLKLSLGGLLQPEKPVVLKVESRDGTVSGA
How it was run: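 Compound at 100 µM was pre-incubated at 37 °C with human liver microsomes (0.5 mg/mL) in 0.1 M phosphate pH 7.4 with 5 mM MgCl₂ and 1 mM NADPH. The mix was then diluted 10-fold into 25 µM midazolam in the same buffer and incubated 10 min at 37 °C. Ice-cold acetonitrile stopped the reaction. 1′-Hydroxymidazolam was quantified by HPLC-MS/MS, with ketoconazole (1 µM) as reference inhibitor.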

[2] = Toxicity in mouse assessed as convulsions at 300 mg/kg, po; assay type: organism-based; conditions: in vivo
[3] = biological target: Transient receptor potential cation channel subfamily M member 8 (Rattus norvegicus, UniProt Q8R455); test: Antagonist activity at rat TRPM8 transfected in HEK293T cells assessed as reduction in menthol-induced calcium influx measured after 60 mins by Fluo-4 AM dye based fluorescence analysis; assay type: cell-based
Sequence of Transient receptor potential cation channel subfamily M member 8 (Rattus norvegicus, UniProt Q8R455) (Q8R455 whole entry): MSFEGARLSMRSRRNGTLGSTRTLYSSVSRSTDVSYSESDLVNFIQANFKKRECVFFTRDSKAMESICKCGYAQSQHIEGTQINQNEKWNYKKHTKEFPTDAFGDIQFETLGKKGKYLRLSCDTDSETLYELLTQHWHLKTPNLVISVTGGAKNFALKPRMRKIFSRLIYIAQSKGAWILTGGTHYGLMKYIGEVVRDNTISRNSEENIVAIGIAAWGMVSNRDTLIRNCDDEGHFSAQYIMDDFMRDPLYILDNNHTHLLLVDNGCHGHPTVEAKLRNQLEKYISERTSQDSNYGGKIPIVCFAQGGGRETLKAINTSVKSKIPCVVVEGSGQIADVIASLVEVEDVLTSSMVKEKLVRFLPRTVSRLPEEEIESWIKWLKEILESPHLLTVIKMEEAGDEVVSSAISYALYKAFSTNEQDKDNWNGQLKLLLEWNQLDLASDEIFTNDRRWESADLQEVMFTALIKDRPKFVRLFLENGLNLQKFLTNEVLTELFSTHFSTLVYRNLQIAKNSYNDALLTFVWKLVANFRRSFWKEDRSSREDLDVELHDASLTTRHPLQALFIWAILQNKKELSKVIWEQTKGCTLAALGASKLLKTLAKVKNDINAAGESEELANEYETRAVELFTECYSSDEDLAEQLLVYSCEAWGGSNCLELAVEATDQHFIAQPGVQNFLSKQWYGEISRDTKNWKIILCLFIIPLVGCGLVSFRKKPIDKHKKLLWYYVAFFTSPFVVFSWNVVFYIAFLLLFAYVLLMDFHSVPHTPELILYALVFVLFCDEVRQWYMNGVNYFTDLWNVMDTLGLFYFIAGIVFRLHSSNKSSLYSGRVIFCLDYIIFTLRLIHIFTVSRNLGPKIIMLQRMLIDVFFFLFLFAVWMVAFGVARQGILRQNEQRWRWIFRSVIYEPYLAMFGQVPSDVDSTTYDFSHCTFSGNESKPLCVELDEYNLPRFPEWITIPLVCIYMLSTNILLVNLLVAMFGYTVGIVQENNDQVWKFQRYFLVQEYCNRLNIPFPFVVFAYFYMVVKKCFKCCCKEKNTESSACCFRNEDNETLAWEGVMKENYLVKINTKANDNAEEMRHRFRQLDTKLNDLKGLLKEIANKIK
How it was run: (§1)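 HEK293T cells were seeded at 5 × 10⁴ cells/well in DMEM with 10% FBS and transfected 4 h later. The vectors were pcDNA3.1 for TRPM8, TRPA1 and TRPV4, and pCI-neo for TRPV1. After 2 days, cells were dye-loaded for 60 min at 37 °C: Fluo-4 AM for TRPM8, TRPA1 and TRPV1, Fura-2 AM for TRPV4. Calcium was read on an FDSS reader. IC50 came from nonlinear regression, mean ± SEM (n = 3).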

[4] = Cmax in Sprague-Dawley rat at 3 mg/kg, po measured upto 6 hrs by LC-MS/MS analysis; assay type: ADME, organism-based; set-up: route oral, dose 3 mg/kg, time <=6; conditions: in vivo
How it was run: (§2)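 Rats were given a single oral or intravenous dose. Blood was taken from the jugular vein at 2, 15 and 30 min and at 1, 2, 4 and 6 h. Plasma levels were measured by LC-MS/MS. Each parameter was calculated from the mean plasma concentration of three animals.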

[5] = Tmax in Sprague-Dawley rat at 3 mg/kg, po by LC-MS/MS analysis; assay type: ADME, organism-based; conditions: in vivo, time <=6 hrs; how it was run: as §2
[6] = AUC (0 to infinity) in Sprague-Dawley rat at 1 mg/kg, iv by LC-MS/MS analysis; assay type: ADME, organism-based; set-up: time infinity, route intravenous, dose 1 mg/kg; conditions: in vivo; how it was run: as §2
[7] = AUC (0 to infinity) in Sprague-Dawley rat at 3 mg/kg, po by LC-MS/MS analysis; assay type: ADME, organism-based; set-up: time infinity, route oral, dose 3 mg/kg; conditions: in vivo; how it was run: as §2
[8] = Half life in Sprague Dawley rat at 1 mg/kg, iv by LC-MS/MS analysis; assay type: ADME, organism-based; conditions: in vivo; how it was run: as §2
[9] = Total clearance in Sprague-Dawley rat at 1 mg/kg, iv measured upto 6 hrs by LC-MS/MS analysis; assay type: ADME, organism-based; conditions: in vivo; how it was run: as §2
[10] = Volume of distribution at steady state in Sprague-Dawley rat at 1 mg/kg, iv measured upto 6 hrs by LC-MS/MS analysis; assay type: ADME, organism-based; conditions: in vivo, read-out: Vdss; how it was run: as §2
[11] = Oral bioavailability in Sprague-Dawley rat at 3 mg/kg measured upto 6 hrs by LC-MS/MS analysis; assay type: ADME, organism-based; conditions: in vivo; how it was run: as §2
[12] = biological target: Transient receptor potential cation channel subfamily A member 1 (Homo sapiens, UniProt O75762); test: Inhibition of human TRPA1 transfected in HEK293T cells assessed as reduction in AITC-induced calcium influx measured after 60 mins by Fluo-4 AM dye based fluorescence analysis; assay type: cell-based; how it was run: as §1
[13] = biological target: Transient receptor potential cation channel subfamily V member 1 (Homo sapiens, UniProt Q8NER1); test: Inhibition of human TRPV1 transfected in HEK293T cells assessed as reduction in capsaicin-induced calcium influx measured after 60 mins by Fluo-4 AM dye based fluorescence analysis; assay type: cell-based; how it was run: as §1
Sequence of Transient receptor potential cation channel subfamily V member 1 (Q8NER1 whole entry): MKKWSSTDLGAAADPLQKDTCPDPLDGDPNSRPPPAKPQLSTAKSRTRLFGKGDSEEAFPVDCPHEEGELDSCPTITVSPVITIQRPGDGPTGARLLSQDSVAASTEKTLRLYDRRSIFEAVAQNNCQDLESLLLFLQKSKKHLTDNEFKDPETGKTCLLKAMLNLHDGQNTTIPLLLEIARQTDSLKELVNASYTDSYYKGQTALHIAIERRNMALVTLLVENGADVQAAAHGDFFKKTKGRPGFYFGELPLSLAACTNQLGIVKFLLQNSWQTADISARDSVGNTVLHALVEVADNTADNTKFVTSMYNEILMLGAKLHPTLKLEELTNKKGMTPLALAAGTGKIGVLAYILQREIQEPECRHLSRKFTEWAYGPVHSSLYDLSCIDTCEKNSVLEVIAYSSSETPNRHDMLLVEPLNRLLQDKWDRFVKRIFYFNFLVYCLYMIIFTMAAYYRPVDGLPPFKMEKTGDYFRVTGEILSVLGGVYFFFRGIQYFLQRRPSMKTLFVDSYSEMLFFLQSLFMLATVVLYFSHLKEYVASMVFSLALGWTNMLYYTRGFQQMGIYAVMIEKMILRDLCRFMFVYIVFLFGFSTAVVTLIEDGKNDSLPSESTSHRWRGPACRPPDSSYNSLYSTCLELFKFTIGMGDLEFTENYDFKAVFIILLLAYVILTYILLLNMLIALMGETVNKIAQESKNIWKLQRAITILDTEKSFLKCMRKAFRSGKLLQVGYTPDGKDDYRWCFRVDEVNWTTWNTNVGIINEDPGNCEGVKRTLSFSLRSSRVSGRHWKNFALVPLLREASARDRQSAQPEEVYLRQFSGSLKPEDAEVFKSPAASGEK

[14] = biological target: Transient receptor potential cation channel subfamily V member 4 (Homo sapiens, UniProt Q9HBA0); test: Inhibition of human TRPV4 transfected in HEK293T cells assessed as reduction in RN1747-induced calcium influx measured after 60 mins by Fura-2 AM dye based fluorescence analysis; assay type: cell-based; how it was run: as §1
Sequence of Transient receptor potential cation channel subfamily V member 4 (Q9HBA0 whole entry): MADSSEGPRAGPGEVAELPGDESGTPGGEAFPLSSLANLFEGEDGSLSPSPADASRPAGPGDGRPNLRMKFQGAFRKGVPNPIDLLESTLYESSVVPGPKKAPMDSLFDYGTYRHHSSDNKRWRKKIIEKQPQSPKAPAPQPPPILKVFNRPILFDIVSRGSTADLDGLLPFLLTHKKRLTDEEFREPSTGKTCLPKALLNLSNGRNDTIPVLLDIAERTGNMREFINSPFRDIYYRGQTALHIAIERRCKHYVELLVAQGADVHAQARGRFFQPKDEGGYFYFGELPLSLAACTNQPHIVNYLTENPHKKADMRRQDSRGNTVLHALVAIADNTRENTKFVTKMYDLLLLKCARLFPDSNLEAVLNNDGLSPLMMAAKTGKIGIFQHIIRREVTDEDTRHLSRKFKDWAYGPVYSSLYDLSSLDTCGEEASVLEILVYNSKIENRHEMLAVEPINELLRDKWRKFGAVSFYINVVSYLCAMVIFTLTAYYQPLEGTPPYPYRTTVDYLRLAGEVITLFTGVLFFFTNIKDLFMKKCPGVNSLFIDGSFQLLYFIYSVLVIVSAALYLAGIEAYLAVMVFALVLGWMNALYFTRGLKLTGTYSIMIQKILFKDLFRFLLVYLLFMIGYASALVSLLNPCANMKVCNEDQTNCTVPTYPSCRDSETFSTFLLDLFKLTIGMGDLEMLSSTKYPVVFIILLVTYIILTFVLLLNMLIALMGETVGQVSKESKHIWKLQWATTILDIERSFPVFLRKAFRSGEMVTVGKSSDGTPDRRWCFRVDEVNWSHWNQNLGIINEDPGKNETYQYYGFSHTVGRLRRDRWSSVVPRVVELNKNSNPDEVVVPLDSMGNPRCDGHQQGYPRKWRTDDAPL

[15] = In vivo antagonist activity at TRPM8 in Sprague-Dawley rat assessed as inhibition of icilin-induced wet dog shakes at 10 mg/kg, po administered 1 hr prior to icilin administration and measured after 5 mins for 5 mins; assay type: functional; conditions: 1.167 h, time 70 min
How it was run: (§3)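 Female rats received vehicle or compound orally. After 1 or 4 h, icilin (1 mg/mL in PEG 400) was given intraperitoneally. Wet-dog shakes were counted for 5 min, starting 5 min after icilin. Results are percent inhibition versus vehicle-treated counts, mean ± SEM (n = 5).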

Rattus norvegicus [16] = test: Inhibition of overactive bladder activity in Sprague-Dawley rat assessed as inhibition of cold-induced voiding behaviour by measuring mean voided volume at 10 mg/kg, po administered 1 hr prior to cold exposure and measured at 2 mins interval for 4 hrs (reference value: 0.57 +/- 0.05 ml); assay type: functional; conditions: time 5 hrs
Rattus norvegicus [17] = test: Inhibition of overactive bladder activity in Sprague-Dawley rat assessed as inhibition of cold-induced voiding behaviour by measuring reduction in voiding frequency at 10 mg/kg, po administered 1 hr prior to cold exposure and measured at 2 mins interval for 4 hrs; assay type: functional, organism-based; conditions: time 5.0 hrs
Rattus norvegicus [18] = test: Inhibition of overactive bladder activity in Sprague-Dawley rat assessed as inhibition of cold-induced voiding behaviour by measuring total voided volume at 10 mg/kg, po administered 1 hr prior to cold exposure and measured at 2 mins interval for 4 hrs (reference value: 5.57 +/-0.27 ml); assay type: functional; conditions: time 5 hrs
[19] = Drug uptake in rat brain measured after 4 hrs; assay type: ADME, tissue-based; conditions: read-out: Drug uptake
[20] = Plasma concentration in rat measured after 4 hrs; assay type: ADME, cell-free
[21] = Ratio of drug level in rat brain to plasma measured after 4 hrs; assay type: ADME, cell-free; conditions: read-out: BPR
[22] = In vivo antagonist activity at TRPM8 in Sprague-Dawley rat assessed as inhibition of icilin-induced wet dog shakes at 10 mg/kg, po administered 4 hrs prior to icilin administration and measured after 5 mins for 5 mins; assay type: functional; conditions: 4.167 h, time 250 min; how it was run: as §3
[23] = biological target: Transient receptor potential cation channel subfamily M member 8 (Homo sapiens, UniProt Q7Z2W7); test: Antagonist activity at human TRPM8 transfected in HEK293T cells assessed as reduction in menthol-induced calcium influx measured after 60 mins by Fluo-4 AM dye based fluorescence analysis; assay type: cell-based
Sequence of Transient receptor potential cation channel subfamily M member 8 (Homo sapiens, UniProt Q7Z2W7) (Q7Z2W7 whole entry): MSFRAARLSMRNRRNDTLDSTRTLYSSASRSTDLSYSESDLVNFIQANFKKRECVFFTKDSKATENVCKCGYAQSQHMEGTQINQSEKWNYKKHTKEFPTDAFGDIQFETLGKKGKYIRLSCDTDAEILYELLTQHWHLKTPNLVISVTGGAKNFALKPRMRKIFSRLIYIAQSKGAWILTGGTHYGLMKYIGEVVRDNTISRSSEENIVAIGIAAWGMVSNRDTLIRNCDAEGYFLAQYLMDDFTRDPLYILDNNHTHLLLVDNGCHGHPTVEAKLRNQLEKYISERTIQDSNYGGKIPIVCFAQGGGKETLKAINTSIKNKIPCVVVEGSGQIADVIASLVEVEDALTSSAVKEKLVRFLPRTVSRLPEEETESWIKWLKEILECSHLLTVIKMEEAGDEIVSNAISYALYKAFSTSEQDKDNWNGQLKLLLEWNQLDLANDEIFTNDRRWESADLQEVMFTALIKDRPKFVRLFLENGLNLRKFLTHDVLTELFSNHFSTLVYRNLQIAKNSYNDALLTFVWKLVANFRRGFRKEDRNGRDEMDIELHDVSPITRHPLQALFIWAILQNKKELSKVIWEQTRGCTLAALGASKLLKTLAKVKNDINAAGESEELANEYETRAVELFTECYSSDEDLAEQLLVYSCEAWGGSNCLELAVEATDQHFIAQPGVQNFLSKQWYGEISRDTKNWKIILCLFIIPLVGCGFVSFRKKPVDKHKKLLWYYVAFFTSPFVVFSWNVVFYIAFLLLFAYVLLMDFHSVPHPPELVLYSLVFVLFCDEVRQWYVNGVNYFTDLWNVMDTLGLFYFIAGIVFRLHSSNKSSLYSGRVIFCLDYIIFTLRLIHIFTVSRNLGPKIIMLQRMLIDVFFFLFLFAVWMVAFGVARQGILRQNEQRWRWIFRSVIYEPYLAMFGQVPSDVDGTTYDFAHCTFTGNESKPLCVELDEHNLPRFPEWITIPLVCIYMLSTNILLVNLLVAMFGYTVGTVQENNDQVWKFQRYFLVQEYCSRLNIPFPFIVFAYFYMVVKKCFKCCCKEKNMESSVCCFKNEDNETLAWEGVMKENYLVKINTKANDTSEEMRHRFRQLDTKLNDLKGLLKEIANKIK

EC50 [1]: 131 µM
inhibition at 10 min, 10 µM (CYP3A4): 65%
SMILES: NC(=O)[C@@H](c1ccccc1)N(C(=O)c1cccnc1)[C@@H]1CCc2c(F)cc(Cl)cc21
Activity [2]: Non-Toxic

inhibition at 10 min, 10 µM (CYP3A4): 18%
SMILES: NC(=O)[C@@H](c1ccccc1)N(C(=O)c1cccnc1N)[C@@H]1CCc2c(F)cc(Cl)cc21

inhibition at 10 min, 10 µM (CYP3A4): 17%
IC50 [3]: 0.08 µM
Cmax [4]: 466 ng/mL
Tmax [5]: 40 min
AUC(0-inf) [6]: 674 ng·h/mL
AUC(0-inf) [7]: 1110 ng·h/mL
half-life [8]: 64 min
clearance [9]: 25 mL/min/kg
Vd [10]: 1.89 L/kg
bioavailability [11]: 55%
IC50 [12]: > 30 µM
IC50 [13]: > 30 µM
IC50 [14]: > 30 µM
SMILES: Cc1ncccc1C(=O)N([C@@H]1CCc2c(F)cc(Cl)cc21)[C@@H](C(N)=O)c1ccccc1
Activity [2]: Non-Toxic

EC50 [1]: 47 µM
SMILES: NC(=O)[C@@H](c1ccccc1)N(C(=O)c1cccnc1)[C@@H]1CCc2c(F)cc(F)cc21

EC50 [1]: 12 µM
SMILES: C[C@H](c1cc(F)cc(F)c1)N(C(=O)c1ccccc1O)[C@@H](C(N)=O)c1ccccc1

EC50 [1]: 10.3 µM
inhibition at 10 min, 10 µM (CYP3A4): 27%
concentration at 4 h [19]: 171 µM
concentration at 4 h [20]: 103 µM
Kp at 4 h [21]: 1.66
SMILES: C[C@H](c1cc(F)cc(F)c1)N(C(=O)c1ccccc1)[C@@H](C(N)=O)c1ccccc1
inhibition in vivo at 10 mg/kg [15]: 100%
Activity (Rattus norvegicus [16]): 0.75 mL
inhibition (Rattus norvegicus [17]): Active
Activity (Rattus norvegicus [18]): 5.81 mL
inhibition in vivo at 10 mg/kg [22]: 97%

inhibition at 10 min, 10 µM (CYP3A4): 22%
SMILES: COc1ncccc1C(=O)N([C@@H]1CCc2c(F)cc(Cl)cc21)[C@@H](C(N)=O)c1ccccc1

IC50 [23]: 19.5 µM
SMILES: NC(=O)[C@@H](c1ccccc1)N(C(=O)c1ccccc1)[C@@H]1CCc2ncccc21

From ChEMBL document CHEMBL4680310, “Identification of N-acyl-N-indanyl-α-phenylglycinamides as selective TRPM8 antagonists designed to mitigate the risk of adverse effects” (Bioorg Med Chem, 2021)
